Assay results published in article PMC11316633 (European journal of medicinal chemistry, 2024).

Experiments:
OVCAR3 cells proteome = assay: Multiplexed quantitative mass-spectrometry-based proteomics in OVCAR3 cells; format: cell-based, human; conditions: OVCAR3, 0.1 μM, 6 h
In short: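 OVCAR3 cells in triplicate plates adhered 24 h, then received 0.1 μM test compound or DMSO for 6 h. Lysis was in 2% SDS buffer, followed by 5 mM DTT (37 °C, 1 h) and 15 mM iodoacetamide. Lys-C then trypsin (each 1:75) digested the samples. 150 μg per sample was TMT18-labelled, fractionated at pH 8, and quantified by SPS-MS3 on an Orbitrap. Target-decoy SEQUEST search; peptides with TMT sum >200 and isolation specificity >0.7 kept.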

[1] = tested on: CDK1, 2, 4, 5, 6, 8 and 9; assay: Western blotting analysis of other CDKs in Jurkat cells; format: cell-based, human; conditions: 0.1 to 0.5 μM, 6 hours
In short: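 Jurkat cells were exposed to test compound at 0.1–0.5 μM for 6 h. Lysis was in ice-cold RIPA (pH 7.4) with protease and phosphatase inhibitors, with BCA protein quantitation. Samples were boiled 10 min at 95 °C, run on 4–20% SDS-PAGE, and transferred to nitrocellulose. Primary antibodies were applied overnight at 4 °C, then IRDye secondaries for 1 h at room temperature, with infrared detection.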

CDK7 [2] = target: T1, CDK7 (Homo sapiens, UniProt P50613); assay: Immunoblot analysis of CDK7 degradation in Jurkat cells; format: cell-based
In short: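 Jurkat cells received test compound at 0.1 or 1 μM for 16 h, 0.1 μM for 0.5–24 h, or a concentration series for 6 h. Other arms were pretreated 2 h with MG132, MLN-4924, parent CDK7 inhibitor or VHL ligand, or used VHL-knockout Jurkat (6 h). Blots: RIPA lysis, 4–20% SDS-PAGE, nitrocellulose, anti-CDK7 1:1000, β-actin 1:5000, IRDye secondaries. Mean ± SEM of three biological replicates.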

[3] = Tolerability during mouse PK study; format: in vivo; conditions: mice
OVCAR3 cells = assay: CellTiter-Glo proliferation assay, OVCAR3; format: cell-based; conditions: OVCAR3, 72h
In short: (§1)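 Cells were grown in RPMI 1640 with 10% heat-inactivated FBS and penicillin/streptomycin at 37 °C and 5% CO2, and tested mycoplasma-negative. They were seeded at 10^4/ml and treated in triplicate. Compounds were dispensed by robot from 10 mM or 1 mM stocks, with DMSO equalised across wells. A non-degrading analogue and the parent inhibitor served as controls. After 72 h, CellTiter-Glo was added for 10–15 min at room temperature and luminescence was read.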

CDK7 [4] = target: T1, CDK7; assay: Immunoblot analysis of CDK7 degradation in different cell lines; format: cell-based; conditions: 6 h
In short: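 Cell lines grown in RPMI 1640/10% FBS were exposed to test compound for 6 h. Lysis was in ice-cold RIPA (pH 7.4) with protease/phosphatase inhibitors, with BCA-equalised loading. Proteins were run on 4–20% SDS-PAGE and transferred to nitrocellulose. Blots were probed overnight at 4 °C with anti-CDK7 1:1000 and β-actin 1:5000, then with IRDye secondaries for 1 h at room temperature, and scanned by infrared imaging.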

LONRF2 = assay: Western blot of LONRF2; format: cell-based; conditions: 0.1 to 5 μM
In short: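 Immunoblot with anti-LONRF2 1:1000 overnight at 4 °C and β-actin 1:5000 as loading control. RIPA lysates with protease/phosphatase inhibitors were BCA-equalised, run on 4–20% SDS-PAGE, and transferred to nitrocellulose. IRDye secondaries were applied for 1 h at room temperature, followed by infrared scanning.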

[5] = Mouse pharmacokinetic study; format: in vivo, mice
MAT1 = assay: Western blotting analysis of MAT1 in OVCAR3 and Jurkat cells; format: cell-based; conditions: Western blot, 6 h
In short: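 OVCAR3 and Jurkat cells were exposed to test compound for 6 h. RIPA lysates were BCA-equalised, resolved on 4–20% SDS-PAGE, and transferred to nitrocellulose. Blots were probed overnight at 4 °C for MAT1, Cyclin H and CDK7 (each 1:1000) plus β-actin (1:5000), then with IRDye secondaries for 1 h at room temperature, and imaged by infrared scanning.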

CDK7/Cyclin H/MNAT1 = CDK7/Cyclin H/MNAT1 (Homo sapiens, UniProt P50613); assay: Adapta Eu kinase assay; format: biochemical
In short: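 CDK7/Cyclin H/MNAT1 complex tested by an outside contract service in Adapta Eu format, with ATP at its Km concentration.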

SUDHL5 cells = assay: CellTiter-Glo proliferation assay, SUDHL5; format: cell-based; conditions: SUDHL5, 72h
In short: as §1

Jurkat cells = assay: CellTiter-Glo proliferation assay, Jurkat; format: cell-based, human; conditions: 72h
In short: as §1

Molt4 cells = assay: CellTiter-Glo proliferation assay, Molt4; format: cell-based; conditions: Molt4, 72h
In short: as §1

A549 cells = assay: CellTiter-Glo proliferation assay, A549; format: cell-based; conditions: A549, 72h
In short: as §1

[6] = Jurkat cells, 0.1 μM or 1 μM, 16 h, Western blot

T1 sequence (P50613 2-346 limits assumed): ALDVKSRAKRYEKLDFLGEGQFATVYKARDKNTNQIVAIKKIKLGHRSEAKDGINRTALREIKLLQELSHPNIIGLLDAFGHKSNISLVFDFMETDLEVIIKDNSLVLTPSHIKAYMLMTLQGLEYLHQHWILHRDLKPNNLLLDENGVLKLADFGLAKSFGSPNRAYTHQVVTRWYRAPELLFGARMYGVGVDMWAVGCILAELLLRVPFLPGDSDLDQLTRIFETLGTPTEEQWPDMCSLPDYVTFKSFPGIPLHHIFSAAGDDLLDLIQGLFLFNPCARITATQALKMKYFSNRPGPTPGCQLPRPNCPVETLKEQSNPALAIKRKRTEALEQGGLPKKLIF
T1 sequence (P51946 whole entry partner): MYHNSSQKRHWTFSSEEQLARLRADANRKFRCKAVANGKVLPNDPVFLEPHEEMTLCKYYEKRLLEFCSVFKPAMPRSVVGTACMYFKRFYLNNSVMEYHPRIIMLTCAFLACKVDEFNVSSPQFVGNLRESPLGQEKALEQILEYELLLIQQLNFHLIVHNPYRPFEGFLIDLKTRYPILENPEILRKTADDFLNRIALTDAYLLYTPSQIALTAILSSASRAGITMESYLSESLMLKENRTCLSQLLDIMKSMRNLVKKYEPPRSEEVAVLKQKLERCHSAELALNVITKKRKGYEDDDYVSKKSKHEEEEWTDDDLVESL
T1 sequence (P51948 whole entry partner): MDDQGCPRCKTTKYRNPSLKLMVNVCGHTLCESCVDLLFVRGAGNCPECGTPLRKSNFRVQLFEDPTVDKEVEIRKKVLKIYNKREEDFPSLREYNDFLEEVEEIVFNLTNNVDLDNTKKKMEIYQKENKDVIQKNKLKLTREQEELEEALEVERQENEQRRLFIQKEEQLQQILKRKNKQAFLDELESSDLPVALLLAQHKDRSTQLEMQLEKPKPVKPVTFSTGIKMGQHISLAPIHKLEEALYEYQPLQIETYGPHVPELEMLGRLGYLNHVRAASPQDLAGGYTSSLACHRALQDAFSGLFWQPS
CDK7/Cyclin H/MNAT1, sequence (P50613 whole entry): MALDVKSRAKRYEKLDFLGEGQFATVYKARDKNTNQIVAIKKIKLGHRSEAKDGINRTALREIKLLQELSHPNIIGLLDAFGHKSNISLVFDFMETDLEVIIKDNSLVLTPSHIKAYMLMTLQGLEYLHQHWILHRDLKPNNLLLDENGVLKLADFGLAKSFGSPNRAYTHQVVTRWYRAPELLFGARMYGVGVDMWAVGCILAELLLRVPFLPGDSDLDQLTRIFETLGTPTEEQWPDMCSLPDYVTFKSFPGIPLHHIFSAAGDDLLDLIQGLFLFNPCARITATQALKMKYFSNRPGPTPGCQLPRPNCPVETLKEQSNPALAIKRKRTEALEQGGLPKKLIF
CDK7/Cyclin H/MNAT1, sequence (P51946 whole entry partner): as the sequence (P51946 whole entry partner) above
CDK7/Cyclin H/MNAT1, sequence (P51948 whole entry partner): as the sequence (P51948 whole entry partner) above

With `Cc1ncsc1-c1ccc([C@H](C)NC(=O)[C@@H]2C[C@@H](O)CN2C(=O)[C@@H](NC(=O)CCCC#Cc2ccc(C(=O)Nc3n[nH]c4c3CN(C(=O)N[C@H](CN(C)C)c3ccccc3)C4(C)C)cc2)C(C)(C)C)cc1` [Compound 17, N-((S)-2-(dimethylamino)-1-phenylethyl)-3-(4-(6-(((S)-1-((2S,4R)-4-hydroxy-2-(((S)-1-(4-(4-methylthiazol-5-yl)phenyl)ethyl)carbamoyl)pyrrolidin-1-yl)-3,3-dimethyl-1-oxobutan-2-yl)amino)-6-oxohex-1-yn-1-yl)benzamido)-6,6-dimethyl-4,6-dihydropyrrolo[3,4-c]pyrazole-5(1H)-carboxamide] the “CDK7 abundance (proteomics)” value (OVCAR3 cells proteome) was “significantly downregulated”, the “Cyclin H abundance (proteomics)” value (OVCAR3 cells proteome) was “significantly downregulated” and the “number of significantly changed proteins” value (OVCAR3 cells proteome; 6538 proteins identified, 1.75-fold cutoff, p-value < 0.001, vs DMSO) was “only three significantly changed proteins were identified”. For the same compound, the “protein levels of other CDK family members” value [1] was “barely affected the protein levels”, the “CDK7 degradation (in words)” value (CDK7 [2]; [6]) was “most effective degrader for CDK7” and the “reduction in CDK7 protein” value (CDK7 [2]; [6]) was “up to 95%”. The “time at which degradation of CDK7 was observable” value (CDK7 [2]; Jurkat cells, 0.1 μM, time course up to 24 hours) was at most 0.5 h, the “CDK7 degradation after pretreatment with MG132 or MLN-4924” value (CDK7 [2]; Jurkat cells, 2 h pretreatment, then 17 for 6 h) was “rescued CDK7 degradation” and the hook effect (CDK7 [2]; Jurkat cells, 6 h, up to 5 μM) was “no hook effect was observed”. The “CDK7 degradation, concentration dependence” value (CDK7 [2]; Jurkat cells, different concentrations, 6 h) was “efficiently induced CDK7 degradation in a dose-dependent manner”, the “CDK7 degradation in cells lacking VHL” value (CDK7 [2]; VHL-knockout Jurkat cells vs wild-type, 6 h) was “completely abrogated” and the clinical signs ([3]; during the PK study) was “no clinical signs were observed”. The tolerability ([3]; single dose IV 3 mg/kg or IP 10 mg/kg) was “well tolerated”, the “antiproliferative effect (in words)” value (OVCAR3 cells) was “efficacies comparable to its parental compound YKL-5–167” and the CDK7 degradation (CDK7 [4]; A549 lung adenocarcinoma cell line) was “Robust degradation”. For the same compound, the CDK7 degradation (CDK7 [4]; Molt4 T lymphoblast cell line) was “Robust degradation”, the CDK7 degradation (CDK7 [4]; OVCAR3 ovarian adenocarcinoma cell line) was “Robust degradation” and the CDK7 degradation (CDK7 [4]; SUDHL5 B-cell lymphoma cell line) was “Robust degradation”. For the same compound, the LONRF2 degradation (LONRF2) was “did not observed LONRF2 degradation”, the concentration at 6 h ([5]; male, CD1, mouse, plasma, ip, 10 mg/kg) was 1490 nM and the clearance ([5]; mice, IV 3 mg/kg and IP 10 mg/kg) was “low clearance”. The maximum plasma concentration ([5]; mice, single IP injection, 10 mg/kg) was 3.39 µM and the MAT1 protein level (MAT1) was “dose-dependent downregulation”.

In the case of `Cc1ncsc1-c1ccc([C@H](C)NC(=O)[C@@H]2C[C@H](O)CN2C(=O)[C@@H](NC(=O)CCCC#Cc2ccc(C(=O)Nc3n[nH]c4c3CN(C(=O)N[C@H](CN(C)C)c3ccccc3)C4(C)C)cc2)C(C)(C)C)cc1` [Compound 17-Neg, N-((S)-2-(dimethylamino)-1-phenylethyl)-3-(4-(6-(((S)-1-((2S,4S)-4-hydroxy-2-(((S)-1-(4-(4-methylthiazol-5-yl)phenyl)ethyl)carbamoyl)pyrrolidin-1-yl)-3,3-dimethyl-1-oxobutan-2-yl)amino)-6-oxohex-1-yn-1-yl)benzamido)-6,6-dimethyl-4,6-dihydropyrrolo[3,4-c]pyrazole-5(1H)-carboxamide], the “level of CDK7 protein” value (CDK7 [2]; Jurkat cells, 6 h, negative control) is reported as “fails to reduce the level of CDK7 protein”, the IC50 (CDK7/Cyclin H/MNAT1) is reported as 21.1 nM and the “antiproliferative effect (in words)” value (SUDHL5 cells) is reported as “much weaker antiproliferative effect”. For the same compound, the “anti-proliferative effect (in words)” value (Jurkat cells) was “much weaker anti-proliferative effect”, the “antiproliferative effect (in words)” value (Molt4 cells) was “much weaker antiproliferative effect” and the “antiproliferative effect (in words)” value (OVCAR3 cells) was “much weaker antiproliferative effect”. For the same compound, the “antiproliferative effect (in words)” value (A549 cells) was “much weaker antiproliferative effect”.
